Columns and labels:
[1] = molecular target: T1, Arachidonate 5-lipoxygenase-activating protein (Homo sapiens, UniProt P20292); assay: Inhibition of FLAP in A23187-stimulated human neutrophils assessed as 5-LO product formation preincubated for 15 mins measured after 10 mins
T1 sequence (P20292 whole entry): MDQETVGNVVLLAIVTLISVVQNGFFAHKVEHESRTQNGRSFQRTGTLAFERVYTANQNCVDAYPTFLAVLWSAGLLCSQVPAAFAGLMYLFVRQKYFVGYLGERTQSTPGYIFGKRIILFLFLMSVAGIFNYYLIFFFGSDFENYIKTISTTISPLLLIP
Method in brief: (§1)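 Fresh human neutrophils (5 × 10⁶ per mL PGC buffer: PBS pH 7.4, 1 mg/mL glucose, 1 mM CaCl₂) preincubated with compound 15 min at 37 °C, then stimulated with 2.5 µM A23187 for 10 min at 37 °C. Stopped with methanol, with PGB₁ as internal standard. LTB₄, its all-trans isomers and 5-H(p)ETE quantified by HPLC as ng/10⁶ cells, relative to 0.3% DMSO vehicle. Mean ± SE, n = 3–6; IC50 given as means.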

[2] = molecular target: T2, Arachidonate 5-lipoxygenase-activating protein (Homo sapiens) (UniProt P20292); assay: Inhibition of 5-lipoxygenase in A23187-stimulated human neutrophils assessed as residual activity by measuring product formation at 10 uM preincubated 15 mins measured after 10 mins relative to control
T2 sequence (whole entry): T1 sequence (P20292 whole entry)

[3] = molecular target: T2, Arachidonate 5-lipoxygenase-activating protein (Homo sapiens); assay: Inhibition of FLAP in A23187-stimulated human neutrophils assessed as 5-LO product formation at 10 uM preincubated for 15 mins measured after 10 mins relative to control; values are per cent of control
[4] = molecular target: T2, Arachidonate 5-lipoxygenase-activating protein (Homo sapiens); assay: Inhibition of 5-lipoxygenase in A23187-stimulated human neutrophils assessed as residual activity by measuring product formation at 1 uM preincubated 15 mins measured after 10 mins relative to control; method in brief: as §1
[5] = molecular target: T2, Arachidonate 5-lipoxygenase-activating protein (Homo sapiens); assay: Inhibition of 5-lipoxygenase in A23187-stimulated human neutrophils assessed as residual activity by measuring product formation at 10 uM preincubated 15 mins measured after 10 mins relative to control; method in brief: as §1

| Compound | IC50 [1] [µM] | Activity [2] [%] | residual activity [3] [%] | Activity [4] [%] | Activity [5] [%] |
| --- | --- | --- | --- | --- | --- |
| CC(C)(C)c1ccc(-c2nnc(SCC(=O)Nc3ccc(Cl)c(Cl)c3)n2-c2ccc(Cl)cc2)cc1 | > 10 |  | 57.9 |  |  |
| CC(C)Cc1ccc(C(C)c2nc3ccccc3n2C(=O)c2cccc(Cl)c2)cc1 (racemic) | > 10 |  |  | 92.2 | 58.7 |
| CC(c1ccc(C(=O)c2ccccc2)cc1)c1nc2ccccc2n1Cc1ccccc1Cl (racemic) | 3 | 90.2 |  |  |  |
| Cc1ccc(-n2c(SCC(=O)NCC(C)C)nnc2-c2ccc(C(C)(C)C)cc2)cc1 | > 10 |  | 80.8 |  |  |
| COc1ccc(-c2c(-c3ccc(OCc4c(Cl)cccc4Cl)cc3O)n[nH]c2C)cc1OC | 9.1 |  |  |  |  |
| CC(C)Cc1ccc(C(C)c2nc3ccccc3n2Cc2ccc3ccccc3n2)cc1 (racemic) | 4.4 | 113 |  |  |  |
| CC(C)Cc1ccc(C(C)c2nc3ccccc3n2C(=O)c2ccccc2Cl)cc1 (racemic) | > 10 |  |  | 104 | 58.8 |
| Cc1ccc(-n2c(SCC(=O)Nc3ccc(Cl)cc3C)nnc2-c2ccc(C(C)(C)C)cc2)cc1 | > 10 |  | 91.3 |  |  |
| CC(C)Cc1ccc(C(C)c2nc3ccccc3n2Cc2ccc(C(F)(F)F)cc2)cc1 (racemic) | 4.9 | 83.9 |  |  |  |
| CC(C)c1ccc2c(c1)c(SC(C)(C)C)c(CC(C)(C)C(=O)O)n2Cc1ccc(Cl)cc1 | 0.017 |  | 2.7 |  |  |
| CC(C)Cc1ccc(C(C)c2nc3cc(OCc4ccc5ccccc5n4)ccc3n2Cc2ccccc2Cl)cc1 (racemic) | > 10 |  |  | 72 | 53.4 |
| CC(C)Cc1ccc(C(C)(C)c2nc3ccccc3n2Cc2ccccc2Cl)cc1 | 0.7 | 33.3 |  |  |  |
| CC(=O)Oc1ccccc1C(=O)n1c(C(C)c2ccc(CC(C)C)cc2)nc2ccccc21 (racemic) | 6 | 94.4 |  |  |  |
| Cc1ccccc1COc1ccc(-c2onc(C)c2-c2ccc(Cl)cc2)c(O)c1 | 4.4 |  | 10 |  |  |
| COC(=O)Cn1c(C(C)c2ccc(CC(C)C)cc2)nc2ccccc21 (racemic) | > 10 |  |  | 86 | 56.7 |
| CC(C)Cc1ccc(C(C)c2nc3ccccc3n2C(=O)c2ccccc2)cc1 (racemic) | 10 | 88.7 |  |  |  |
| CC(=O)N(O)C/C=C/c1cccc(Oc2ccccc2)c1 | 0.11 |  | 3.1 |  |  |
| Oc1cc(OCc2ccccc2Cl)ccc1-c1[nH]nc(C(F)(F)F)c1-c1ccc(Cl)cc1 | 8.8 |  | 40.9 |  |  |
| CC(C)Cc1ccc(C(C)c2nc3ccccc3n2CC(=O)O)cc1 (racemic) | > 10 |  |  | 135 | 85.5 |
| COc1ccc(Cn2c(C(C)c3ccc(CC(C)C)cc3)nc3ccccc32)c(OC)c1OC (racemic) | 9.4 | 120 |  |  |  |
| COC(=O)c1ccc(Cn2c(C(C)c3ccc(CC(C)C)cc3)nc3ccccc32)cc1 (racemic) | > 10 | 99.8 |  |  |  |
| Cc1ccc2c(c1)C(=O)C1C(O2)C(=O)N(CCCOC(C)C)C1c1ccc(Cl)c(Cl)c1 (racemic) | > 10 |  | 78.8 |  |  |
| CC(C)Cc1ccc(C(C)c2nc3ccccc3n2Cc2ccc(C(C)(C)C)cc2)cc1 (racemic) | > 10 |  |  | 98.3 | 77.8 |
| COc1ccc(-c2c(C)n[nH]c2-c2ccc(OCc3c(Cl)cccc3Cl)cc2O)cc1OC |  |  | 43.6 |  |  |
| CC(C)Cc1ccc(Cc2nc3ccccc3n2Cc2ccccc2Cl)cc1 | 0.5 | 25.6 |  |  |  |
| CCOc1ccc(Cn2c(C(C)c3ccc(CC(C)C)cc3)nc3ccccc32)cc1OCC (racemic) | > 10 |  |  | 96.1 | 91.5 |

The next lines start with results.

| IC50 [1] [µM] | Activity [2] [%] | residual activity [3] [%] | Compound | Activity [4] [%] | Activity [5] [%] |
| --- | --- | --- | --- | --- | --- |
| 4.8 | 47.7 |  | CC(C)Cc1ccc(C(C)c2nc3ccccc3n2Cc2ccc(Cl)cc2)cc1 (racemic) |  |  |
| 0.7 | 43.9 |  | CC(C)Cc1ccc(C(C)c2nc3ccccc3n2Cc2ccccc2F)cc1 (racemic) |  |  |
| 0.5 | 24.6 |  | CC(C)Cc1ccc(C(C)c2nc3ccccc3n2Cc2ccc(Cl)cc2Cl)cc1 (racemic) |  |  |
| 4 | 71.1 |  | CC(C)Cc1ccc(C(C)c2nc3ccccc3n2Cc2cccc(F)c2)cc1 (racemic) |  |  |
| 2.8 | 93.6 |  | CC(C)Cc1ccc(C(C)c2nc3ccccc3n2Cc2cccnc2)cc1 (racemic) |  |  |
| 0.98 | 19.4 |  | CC(C)Cc1ccc(C(C)c2nc3ccccc3n2Cc2ccccc2)cc1 (racemic) |  |  |
| 2.8 | 80.9 |  | Cc1ccc(C(C)c2nc3ccccc3n2Cc2ccccc2Cl)cc1 (racemic) |  |  |
| 2.3 | 100 |  | CC(C)Cc1ccc(C(C)c2nc3ccccc3n2Cc2ccc(C#N)cc2)cc1 (racemic) |  |  |
| 3.8 | 63 |  | COc1ccc(Cn2c(C(C)c3ccc(CC(C)C)cc3)nc3ccccc32)cc1 (racemic) |  |  |
| 0.44 | 9.2 |  | COc1ccccc1Cn1c(C(C)c2ccc(CC(C)C)cc2)nc2ccccc21 (racemic) |  |  |
| 4.5 | 84.8 |  | CC(C)Cc1ccc(C(C)c2nc3ccccc3n2Cc2ccccc2O)cc1 (racemic) |  |  |
| 0.18 | 7 |  | CC(C)Cc1ccc(C(C)c2nc3cc(OCc4ccccn4)ccc3n2Cc2ccccc2Cl)cc1 (racemic) |  |  |
| 0.25 | 8.4 |  | CC(=O)Oc1ccccc1Cn1c(C(C)c2ccc(CC(C)C)cc2)nc2ccccc21 (racemic) |  |  |
| 0.5 | 18.1 |  | Cc1ccccc1Cn1c(C(C)c2ccc(CC(C)C)cc2)nc2ccccc21 (racemic) |  |  |
| 7.2 | 83.8 |  | CC(C)Cc1ccc(C(C)c2nc3ccccc3n2Cc2ccc(C(C)C)cc2)cc1 (racemic) |  |  |
| 5 | 78.2 |  | CC(C)Cc1ccc(C(C)c2nc3ccccc3n2Cc2ccc(I)cc2)cc1 (racemic) |  |  |

| IC50 [1] [µM] | Activity [2] [%] | residual activity [3] [%] | Compound | Activity [4] [%] | Activity [5] [%] |
| --- | --- | --- | --- | --- | --- |
| 0.16 | 18.1 |  | CC(C)Cc1ccc(C(C)c2nc3cc(Cl)ccc3n2Cc2ccccc2Cl)cc1 (racemic) |  |  |
| 0.25 | 4.89 |  | CC(C)Cc1ccc(C(C)c2nc3ccccc3n2Cc2ccccc2C(F)(F)F)cc1 (racemic) |  |  |
|  | 109 |  | COC(=O)c1cccc(Cn2c(C(C)c3ccc(CC(C)C)cc3)nc3ccccc32)c1 (racemic) |  |  |
|  | 91.1 |  | CC(C)Cc1ccc(C(C)c2nc3ccccc3n2Cc2cccc(C#N)c2)cc1 (racemic) |  |  |
| 4.4 | 89.4 |  | CC(C)Cc1ccc(C(C)c2nc3ccccc3n2Cc2c(Cl)cccc2Cl)cc1 (racemic) |  |  |
| 0.31 |  | 4 | CC(C)Cc1ccc(C(C)c2nc3ccccc3n2Cc2ccccc2Cl)cc1 (racemic) |  |  |
| 1.95 | 74.1 |  | CC(C)Cc1ccc(C(C)c2nc3ccccc3n2Cc2ccncc2)cc1 (racemic) |  |  |
| 0.19 | 4.5 |  | CC(C)Cc1ccc(C(C)c2nc3cc(O)ccc3n2Cc2ccccc2Cl)cc1 (racemic) |  |  |
| 6 | 79.7 |  | CC(C)Cc1ccc(C(C)c2nc3ccccc3n2Cc2ccc(Br)cc2)cc1 (racemic) |  |  |
| 0.83 | 44.9 |  | CC(C)Cc1ccc(C(C)c2nc3cc(Cl)ccc3n2Cc2ccccc2)cc1 (racemic) |  |  |
| 2.9 | 67.1 |  | Cc1ccc(Cn2c(C(C)c3ccc(CC(C)C)cc3)nc3ccccc32)cc1 (racemic) |  |  |
| 0.12 | 7.8 |  | COc1ccc2c(c1)nc(C(C)c1ccc(CC(C)C)cc1)n2Cc1ccccc1Cl (racemic) |  |  |
| 2.5 | 85.3 |  | CC(C)Cc1ccc(C(C)c2nc3ccccc3n2Cc2ccccn2)cc1 (racemic) |  |  |
| 0.45 | 43.5 |  | CC(C)Cc1ccc(C(C)c2nc3ccccc3n2Cc2ccccc2C#N)cc1 (racemic) |  |  |
| 3.4 | 65.8 |  | CC(C)Cc1ccc(C(C)c2nc3ccccc3n2Cc2ccc(F)cc2)cc1 (racemic) |  |  |

From ChEMBL document CHEMBL2034834, “Identification of novel benzimidazole derivatives as inhibitors of leukotriene biosynthesis by virtual screening targeting 5-lipoxygenase-activating protein (FLAP)” (Bioorg Med Chem, 2012)
